In one data set the test system is CCRF-CEM. Briefly: Cytostatic concentration required to inhibit CEM/0 cells proliferation by 50%. The data set is classed as functional. Conditions: Homo sapiens.
In data set [1] the test system is Human immunodeficiency virus 1. Briefly: Concentration required to protect CEM/0 cells against the cytopathicity of HIV-1 by 50%. Conditions: Human immunodeficiency virus 1, CCRF-CEM. The data set is classed as functional, organism-based. Put shortly: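 CEM/0 or CEM/TK⁻ cells at 250,000 cells/mL were infected with HIV-1 (~20 CCID₅₀/mL) or HIV-2 (~100 CCID₅₀/mL). Cells were mixed with an equal volume of diluted compound and incubated 4 days at 37 °C, then scored for giant cell formation. EC₅₀ is the concentration (μM) giving 50% inhibition of HIV-induced cytopathicity. Values are the mean of 2–4 independent experiments.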
For orientation: Protection from cytopathic effect is a common read-out in antiviral testing.

Data set [2] deals with Human immunodeficiency virus 1. Briefly: Ratio CC50/EC50 for HIV-1 in CEM/0 cells. The data set is classed as functional.
A short description of data set [3]: Partition coefficient (logD7.0). The data set is classed as physicochemical. The following applies: octanol/water, pH 7. Put shortly: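 Compound (2 μmol) was dissolved in 1-octanol (10 mL) and read by UV at 265 nm. Equal volumes of this solution and pH 7.0 phosphate buffer were stirred 5 min at 25 °C, then allowed to separate for 5 min. Octanol-phase absorbance at 265 nm was divided by that of the original octanol solution. Each experiment was done at least in triplicate.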

Data set [4] concerns Human immunodeficiency virus 2. Briefly: Concentration required to protect CEM/TK cells against the cytopathicity of HIV-2 by 50%. Conditions: Human immunodeficiency virus 2, CEM-TK(-).
The subject of data set [5] is Human immunodeficiency virus 2. Briefly: Concentration required to protect CEM/0 cells against the cytopathicity of HIV-2 by 50%. The following applies: Human immunodeficiency virus 2, CCRF-CEM.

Regarding `COC(=O)C(C)NP(=O)(OC[C@@H]1C=C[C@H](n2cc(C)c(=O)[nH]c2=O)O1)Oc1ccc(Cl)cc1` (stereo partly specified), in the data set with CCRF-CEM, the 50% cytotoxic concentration (CC50) (in general, the concentration that lowers cell viability or growth by half) is 11 µM. The EC50 (in general, the concentration needed to bring the measured effect to its halfway point) in data set [1] was 5 nM; in data set [4], 6 nM; in data set [5], 7 nM. Besides, the Selectivity index in data set [2] turned out to be 2200. For the same molecule, the logD (commonly lipophilicity at a set pH, counting ionised and neutral species) in data set [3] was 1.43.

As for `COC(=O)C(C)NP(=O)(OC[C@@H]1C=C[C@H](n2cc(C)c(=O)[nH]c2=O)O1)Oc1ccc(C#N)cc1` (stereo partly specified), the CC50 with CCRF-CEM is 60 µM. Further, the EC50 amounted to 150 nM in data set [1], 90 nM in data set [4] and 130 nM in data set [5]. In addition, the Selectivity index in data set [2] is 400. In addition, the log distribution coefficient (logD) in data set [3] worked out at 0.91.

`COC(=O)C(C)NP(=O)(OC[C@@H]1C=C[C@H](n2cc(C)c(=O)[nH]c2=O)O1)Oc1ccccc1Cl` (stereo partly specified): it took 47 µM to reach half-maximal cytotoxicity in the data set on CCRF-CEM (CC50). In addition, the EC50 in data set [1] amounted to 18 nM; in data set [4], 65 nM; in data set [5], 29 nM. Moreover, the Selectivity index in data set [2] worked out at 2611. In data set [3], this molecule showed a logD of 1.37.

`COC(=O)C(C)NP(=O)(OC[C@@H]1C=C[C@H](n2cc(C)c(=O)[nH]c2=O)O1)Oc1ccc(C(C)=O)cc1` (stereo partly specified) returned a CC50 in the data set with CCRF-CEM of 40 µM. Further, the values for the concentration giving a half-maximal response (EC50) in data set [1], in data set [4] and in data set [5] were 110 nM, 50 nM and 100 nM, respectively. Besides, in data set [2], the Selectivity index came out at 363. This molecule returned a pH-dependent lipophilicity (logD) in data set [3] of 0.9.

`COC(=O)C(C)NP(=O)(OC[C@@H]1C=C[C@H](n2cc(C)c(=O)[nH]c2=O)O1)Oc1ccc(F)cc1` (stereo partly specified) had a CC50 with CCRF-CEM of 26 µM. The EC50 in data set [1] turned out to be 53 nM; in data set [4], 22 nM; in data set [5], 60 nM. Moreover, in data set [2], the Selectivity index turned out to be 490. In addition, the logD in data set [3] amounted to 1.1.

As for `COC(=O)C(C)NP(=O)(OC[C@@H]1C=C[C@H](n2cc(C)c(=O)[nH]c2=O)O1)Oc1cccc(Br)c1` (stereo partly specified), in the data set with CCRF-CEM, the CC50 was found to be 13 µM. The concentration for a half-maximal effect (EC50) in data set [1] is 15 nM; in data set [4], 14 nM; in data set [5] it was 16 nM. Further, the Selectivity index in data set [2] is on record as 867. Moreover, the logD in data set [3] was determined as 1.64.

In the case of `COC(=O)C(C)NP(=O)(OC[C@@H]1C=C[C@H](n2cc(C)c(=O)[nH]c2=O)O1)Oc1ccc(OC)cc1` (stereo partly specified), it took 35 µM to reach half-maximal cytotoxicity in the data set on CCRF-CEM (CC50). In addition, the EC50 in data set [1] was found to be 57 nM; in data set [4], 47 nM; in data set [5], 53 nM. Besides, the Selectivity index in data set [2] worked out at 614. Further, the log distribution coefficient (logD) in data set [3] turned out to be 1.09.

With `COC(=O)C(C)NP(=O)(OC[C@@H]1C=C[C@H](n2cc(C)c(=O)[nH]c2=O)O1)Oc1ccc(C)cc1` (stereo partly specified), in the data set on CCRF-CEM, the half-maximal cytotoxic concentration (CC50) is 34 µM. For the same molecule, the 50% effective concentration (EC50) in data set [1] was 40 nM; in data set [4], 25 nM; in data set [5] it was 50 nM. The Selectivity index in data set [2] is 850. The logD in data set [3] was determined as 1.19.

`COC(=O)C(C)NP(=O)(OC[C@@H]1C=C[C@H](n2cc(C)c(=O)[nH]c2=O)O1)Oc1ccccc1` (stereo partly specified): the CC50 in the data set with CCRF-CEM was more than 100 µM. Besides, the 50% effective concentration (EC50) in data set [1], in data set [4] and in data set [5] was 75 nM each time. In addition, in data set [2], the Selectivity index is given as more than 1333. In data set [3], this molecule came in with a logD of 1.04.

In the case of `COC(=O)C(C)NP(=O)(OC[C@@H]1C=C[C@H](n2cc(C)c(=O)[nH]c2=O)O1)Oc1ccc(I)cc1` (stereo partly specified), half-maximal cytotoxicity in the data set on CCRF-CEM (CC50) was put at 15 µM. Besides, the EC50 amounted to 13 nM in data set [1], 29 nM in data set [4] and 15 nM in data set [5]. For the same molecule, in data set [2], the Selectivity index was determined as 1154. Also, the logD in data set [3] was determined as 1.93.

In the data set with CCRF-CEM, `COC(=O)C(C)NP(=O)(OC[C@@H]1C=C[C@H](n2cc(C)c(=O)[nH]c2=O)O1)Oc1ccc(Br)cc1` (stereo partly specified) [STAMPIDINE] showed a 50% cytotoxic concentration (CC50) of 17 µM. In addition, the figures for the concentration giving a half-maximal response (EC50) in data set [1], in data set [4] and in data set [5] were 9 nM, 18 nM and 16 nM, respectively. Moreover, in data set [2], the Selectivity index was determined as 1889. In data set [3], this molecule registered a logD of 1.6.

For the molecule `COC(=O)C(C)NP(=O)(OC[C@@H]1C=C[C@H](n2cc(C)c(=O)[nH]c2=O)O1)Oc1ccc(Cl)c(Cl)c1` (stereo partly specified), it took 21 µM to reach half-maximal cytotoxicity with CCRF-CEM (CC50). The figures for the 50% effective concentration (EC50) in data set [1], in data set [4] and in data set [5] were 16 nM, 30 nM and 30 nM, respectively. The Selectivity index in data set [2] was 1313. The molecule further registered a log distribution coefficient (logD) in data set [3] of 2.15.

Take `COC(=O)C(C)NP(=O)(OC[C@@H]1C=C[C@H](n2cc(C)c(=O)[nH]c2=O)O1)Oc1cccc(F)c1` (stereo partly specified): the midpoint of cytotoxicity in the data set with CCRF-CEM, the CC50, lay at 30 µM. The EC50 in data set [1] came to 18 nM; in data set [4] it was 65 nM; in data set [5], 35 nM. In addition, the Selectivity index in data set [2] is reported as 1667. The logD in data set [3] stood at 1.08.

As for `Cc1cn([C@H]2C=C[C@@H](CO)O2)c(=O)[nH]c1=O` [STAVUDINE], the EC50 in data set [1] amounted to 651 nM; in data set [4] it was 33000 nM; in data set [5], 770 nM. Moreover, the Selectivity index in data set [2] is reported as 267. Also, the logD in data set [3] was -0.59.

On to `COC(=O)C(C)NP(=O)(OC[C@@H]1C=C[C@H](n2cc(C)c(=O)[nH]c2=O)O1)Oc1cccc(C(C)=O)c1` (stereo partly specified), for which the 50% cytotoxic concentration (CC50) in the data set with CCRF-CEM turned out to be 50 µM. For the same molecule, the 50% effective concentration (EC50) is 80 nM in data set [1], 45 nM in data set [4] and 90 nM in data set [5]. For the same molecule, the Selectivity index in data set [2] came out at 625. Further, the logD in data set [3] was 0.92.

In the data set with CCRF-CEM, `COC(=O)c1ccc(OP(=O)(NC(C)C(=O)OC)OC[C@@H]2C=C[C@H](n3cc(C)c(=O)[nH]c3=O)O2)cc1` (stereo partly specified) returned a CC50 of 31 µM. Also, the EC50 in data set [1] was 25 nM; in data set [4], 25 nM; in data set [5], 22 nM. The Selectivity index in data set [2] is given as 1240. In data set [3], the pH-dependent lipophilicity (logD) was 1.01.

`COC(=O)C(C)NP(=O)(OC[C@@H]1C=C[C@H](n2cc(C)c(=O)[nH]c2=O)O1)Oc1ccc(OC(F)(F)F)cc1` (stereo partly specified): it took 34 µM to reach half-maximal cytotoxicity in the data set on CCRF-CEM (CC50). Moreover, the EC50 in data set [1] was determined as 14 nM; in data set [4], 30 nM; in data set [5], 30 nM. Besides, in data set [2], the Selectivity index turned out to be 2429. Further, the log distribution coefficient (logD) in data set [3] is 1.86.

In the case of `COC(=O)C(C)NP(=O)(OC[C@@H]1C=C[C@H](n2cc(C)c(=O)[nH]c2=O)O1)Oc1ccc([N+](=O)[O-])cc1` (stereo partly specified), the CC50 in the data set on CCRF-CEM is 73 µM. For the same molecule, the 50% effective concentration (EC50) in data set [1] came out at 130 nM; in data set [4], 90 nM; in data set [5], 190 nM. Further, the Selectivity index in data set [2] is on record as 562. For the same molecule, the pH-dependent lipophilicity (logD) in data set [3] stood at 0.9.

`COC(=O)C(C)NP(=O)(OC[C@@H]1C=C[C@H](n2cc(C)c(=O)[nH]c2=O)O1)Oc1ccc(C(F)(F)F)cc1` (stereo partly specified) displayed a CC50 with CCRF-CEM of 13 µM. The figures for the EC50 in data set [1], in data set [4] and in data set [5] were 10 nM, 18 nM and 10 nM, respectively. Besides, the Selectivity index in data set [2] is on record as 1300. The molecule further registered a log distribution coefficient (logD) in data set [3] of 1.77.

`COC(=O)C(C)NP(=O)(OC[C@@H]1C=C[C@H](n2cc(C)c(=O)[nH]c2=O)O1)Oc1cccc(Cl)c1` (stereo partly specified) displayed a CC50 in the data set on CCRF-CEM of 26 µM. Besides, the EC50 in data set [1] is 25 nM; in data set [4] it was 40 nM; in data set [5], 57 nM. Also, the Selectivity index in data set [2] is 1040. This molecule also came in with a pH-dependent lipophilicity (logD) in data set [3] of 1.42.

`COC(=O)C(C)NP(=O)(OC[C@@H]1C=C[C@H](n2cc(C)c(=O)[nH]c2=O)O1)Oc1cccc(I)c1` (stereo partly specified) had a CC50 in the data set on CCRF-CEM of 25 µM. In addition, the EC50 in data set [1] is 8 nM; in data set [4] it was 16 nM; in data set [5], 7 nM. Further, in data set [2], the Selectivity index is 3125. Besides, the pH-dependent lipophilicity (logD) in data set [3] was 1.78.

In the case of `COC(=O)C(C)NP(=O)(OC[C@@H]1C=C[C@H](n2cc(C)c(=O)[nH]c2=O)O1)Oc1cccc(C(F)(F)F)c1` (stereo partly specified), in the data set with CCRF-CEM, it took 14 µM to reach half-maximal cytotoxicity (CC50). For the same molecule, the EC50 in data set [1] was determined as 13 nM; in data set [4], 5.4 nM; in data set [5], 13 nM. The Selectivity index in data set [2] is listed as 1077. In data set [3], the pH-dependent lipophilicity (logD) is 1.57.

The record behind these values is ChEMBL document CHEMBL1132429, “Design and synthesis of lipophilic phosphoramidate d4T-MP prodrugs expressing high potency against HIV in cell culture: structural determinants for in vitro activity and QSAR” (J Med Chem, 1999).
